Measured values: ChEMBL document CHEMBL4354800, “Amphiphilic nebramine-based hybrids Rescue legacy antibiotics from intrinsic resistance in multidrug-resistant Gram-negative bacilli” (Eur J Med Chem, 2019)

Experiments:
[1] = system: Pseudomonas aeruginosa; test: Potentiation of moxifloxacin-induced antibacterial activity against wild type Pseudomonas aeruginosa PAO1 assessed as fold reduction in moxifloxacin MIC at 9 uM incubated for 18 hrs by broth microdilution method; type: functional
Procedure, shortened: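 Antibiotic MIC determined by CLSI broth microdilution (MHB, 5 × 10^5 CFU/mL, 18 h, 37 °C), once alone and once with a fixed concentration of the adjuvant. Potentiation is the ratio of the antibiotic MIC alone to its MIC in the presence of the adjuvant.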

[2] = system: Pseudomonas aeruginosa; test: Potentiation of minocycline-induced antibacterial activity against wild type Pseudomonas aeruginosa PAO1 assessed as fold reduction in minocycline MIC at 9 uM incubated for 18 hrs by broth microdilution method; type: functional
Procedure, shortened: (§1)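 CLSI broth microdilution. Overnight cultures were set to 0.5 McFarland in saline, diluted 1:50 in Mueller-Hinton broth to a final 5 × 10^5 CFU/mL, and incubated 18 h at 37 °C against 2-fold antibiotic dilutions. A fixed adjuvant level was present throughout. MIC = lowest concentration with no visible turbidity, confirmed at 590 nm. Potentiation = fold drop in antibiotic MIC versus antibiotic alone.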

[3] = system: Pseudomonas aeruginosa; test: Antimicrobial activity against XDR Pseudomonas aeruginosa isolate PA264 infected in Galleria mellonella larvae assessed as survival rate at 75 mg/kg co-administered with 75 mg/kg rifampicin at 2 hrs post-inoculation measured after 24 hrs relative to control; type: functional
Procedure, shortened: (§2)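 G. mellonella larvae were injected with ~5 CFU of P. aeruginosa PA264 (10 µL of 5 × 10^2 CFU/mL in PBS) and held 2 h at 37 °C. A single 10 µL injection followed: monotherapy or rifampicin + compound (25+25, 50+50 or 75+75 mg/kg), with PBS as control. Larvae kept at 37 °C were scored every 6 h to 24 h; dead = no response to touch. n = 30 (two runs of 15); Kaplan-Meier.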

[4] = system: Escherichia coli; test: Antimicrobial activity against Escherichia coli ATCC 25922 incubated for 18 hrs by broth dilution method; type: functional; conditions: ATCC 25922, 18 h
Procedure, shortened: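 CLSI broth microdilution. Overnight cultures were adjusted to 0.5 McFarland in saline, diluted 1:50 in Mueller-Hinton broth, and inoculated at a final 5 × 10^5 CFU/mL. Compounds were tested as 2-fold serial dilutions and incubated 18 h at 37 °C. MIC was the lowest concentration with no visible turbidity, confirmed by absorbance at 590 nm.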

[5] = system: Acinetobacter baumannii; test: Synergistic antibacterial activity against multidrug-resistant Acinetobacter baumannii AB92247 assessed as fractional inhibitory concentration index in presence of minocycline incubated for 18 hrs by broth dilution method; type: functional
[6] = system: Escherichia coli; test: Synergistic antibacterial activity against Escherichia coli 107115 assessed as fractional inhibitory concentration index in presence of minocycline incubated for 18 hrs by broth dilution method; type: functional
Procedure, shortened: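 Checkerboard titration of the adjuvant against the antibiotic, run under the CLSI microdilution conditions (MHB, 5 × 10^5 CFU/mL, 18 h, 37 °C). Each agent's FIC is its MIC in combination divided by its MIC alone; FICI is the sum of the two FICs. FICI ≤0.5 was read as synergy, >0.5–4.0 as no interaction, and >4.0 as antagonism.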

[7] = system: Acinetobacter baumannii; test: Antimicrobial activity against multidrug-resistant Acinetobacter baumannii ATCC 17978 incubated for 18 hrs by broth dilution method; type: functional; conditions: ATCC 17978, 18 h
Procedure, shortened: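 Broth microdilution per CLSI: overnight cultures set to 0.5 McFarland in saline, diluted 1:50 in Mueller-Hinton broth to a final 5 × 10^5 CFU/mL, added to 2-fold serial dilutions, incubated 18 h at 37 °C; MIC is the lowest concentration without visible turbidity, confirmed at 590 nm.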

[8] = system: Pseudomonas aeruginosa; test: Antimicrobial activity against XDR Pseudomonas aeruginosa isolate PA264 infected in Galleria mellonella larvae assessed as survival rate at 25 mg/kg co-administered with 25 mg/kg rifampicin at 2 hrs post-inoculation measured after 24 hrs relative to control; type: functional; procedure, shortened: as §2
[9] = system: Acinetobacter baumannii; test: Potentiation of minocycline-induced antibacterial activity against multidrug-resistant Acinetobacter baumannii AB92247 assessed as fold reduction in minocycline MIC at 4.1 uM incubated for 18 hrs by broth dilution method; type: functional
[10] = system: Pseudomonas aeruginosa; test: Potentiation of rifampicin-induced antibacterial activity against wild type Pseudomonas aeruginosa PAO1 assessed as fold reduction in rifampicin MIC at 7.5 uM incubated for 18 hrs by broth microdilution method; type: functional; procedure, shortened: as §1
[11] = system: Pseudomonas aeruginosa; test: Disruption of electrical component of PMF with transmembrane chemical component increment in Pseudomonas aeruginosa PAO1 membrane assessed as increase in tetracycline uptake measured every 1 min for 30 mins by fluorescence based assay; type: organism-based; conditions: Bacterial membrane
Procedure, shortened: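 P. aeruginosa PAO1 was grown to OD600 0.6, washed and resuspended in 10 mM HEPES pH 7.2, then treated with varying compound concentrations plus […] tetracycline. Fluorescence (ex 405/em 535 nm) was read each minute for 30 min at room temperature. Triplicates, averaged.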

[12] = system: Pseudomonas aeruginosa; test: Potentiation of minocycline-induced antibacterial activity against MDR/XDR Pseudomonas aeruginosa isolate 100036 harboring GyrA T83I mutant assessed as fold reduction in minocycline MIC at 7.5 uM incubated for 18 hrs by broth microdilution method; type: functional
[13] = system: Pseudomonas aeruginosa; test: Potentiation of minocycline-induced antimicrobial activity against MDR/XDR Pseudomonas aeruginosa isolate 101885 harboring GyrA Thr83Ile mutant assessed as minocycline MIC50 incubated for 18 hrs by broth microdilution method (reference value: 16 microg/ml); type: functional; conditions: isolate 101885, 18 h
[14] = system: Pseudomonas aeruginosa; test: Potentiation of moxifloxacin-induced antibacterial activity against MDR/XDR Pseudomonas aeruginosa isolate PA264-104354 harboring GyrA T83I mutant assessed as fold reduction in moxifloxacin MIC at 7.5 uM incubated for 18 hrs by broth microdilution method; type: functional; procedure, shortened: as §1
[15] = system: Pseudomonas aeruginosa; test: Potentiation of rifampicin-induced antimicrobial activity against MDR/XDR Pseudomonas aeruginosa isolate PA264-104354 harboring GyrA Thr83Ile mutant assessed as rifampicin MIC50 incubated for 18 hrs by broth microdilution method (reference value: 8 microg/ml); type: functional; conditions: isolate PA264-104354, 18 h
[16] = system: Acinetobacter baumannii; test: Synergistic antibacterial activity against multidrug-resistant Acinetobacter baumannii 110193 assessed as fractional inhibitory concentration index in presence of rifampicin incubated for 18 hrs by broth dilution method; type: functional
[17] = system: Pseudomonas aeruginosa; test: Potentiation of rifampicin-induced antimicrobial activity against MDR/XDR Pseudomonas aeruginosa isolate 91433 devoid of GyrA Thr83Ile mutant assessed as rifampicin MIC80 incubated for 18 hrs by broth microdilution method (reference value: 16 microg/ml); type: functional; conditions: isolate 91433, 18 h
[18] = system: Pseudomonas aeruginosa; test: Potentiation of minocycline-induced antibacterial activity against MDR/XDR Pseudomonas aeruginosa isolate PA259-96918 harboring GyrA T83I mutant assessed as fold reduction in minocycline MIC at 7.5 uM incubated for 18 hrs by broth microdilution method; type: functional
[19] = system: Acinetobacter baumannii; test: Synergistic antibacterial activity against multidrug-resistant Acinetobacter baumannii 110193 assessed as fractional inhibitory concentration index in presence of minocycline incubated for 18 hrs by broth dilution method; type: functional
[20] = system: Pseudomonas aeruginosa; test: Potentiation of minocycline-induced antibacterial activity against MDR/XDR Pseudomonas aeruginosa isolate 101243 devoid of GyrA T83I mutant assessed as fold reduction in minocycline MIC at 7.5 uM incubated for 18 hrs by broth microdilution method; type: functional

## Cl.Cl.Cl.Cl.Cl.Cl.NC[C@H]1O[C@H](O[C@H]2[C@H](OCCCCCCCCCCN3CCN(Cc4cccc5ccccc45)CC3)[C@@H](O)[C@H](N)C[C@@H]2N)[C@H](N)C[C@@H]1O
[1]
  fold change (FC): 32
[2]
  fold change (FC): 16

## Cl.Cl.Cl.Cl.Cl.NC[C@H]1O[C@H](O[C@H]2[C@H](OCCCCCCCCCCCCN3CCN(c4cc5c(cc4F)c(=O)c(C(=O)O)cn5C4CC4)CC3)[C@@H](O)[C@H](N)C[C@@H]2N)[C@H](N)C[C@@H]1O
[3]
  survival at 75 mg/kg: 53%
[4]
  MIC: 8 µg/mL
[5]
  fractional inhibitory concentration index (FICI): 0.531
[6]
  fractional inhibitory concentration index (FICI): 0.133
[7]
  MIC: 128 µg/mL
[8]
  survival at 25 mg/kg: 13%
[9]
  fold change (FC): 2

## COc1c(N2C[C@@H]3CCCN(CCCCCCCCCCCCO[C@@H]4[C@@H](O)[C@H](N)C[C@H](N)[C@H]4O[C@H]4O[C@H](CN)[C@@H](O)C[C@H]4N)[C@@H]3C2)c(F)cc2c(=O)c(C(=O)O)cn(C3CC3)c12.Cl.Cl.Cl.Cl.Cl
[10]
  fold change (FC): >=256
[11]
  Activity: Dose-dependent effect
[12]
  fold change (FC): 32
[13]
  MIC50: 0.5 µg/mL
[14]
  fold change (FC): 16
[15]
  MIC50: 0.06 µg/mL
[16]
  fractional inhibitory concentration index (FICI): 0.031 - 0.047
[17]
  MIC80: 0.13 µg/mL
[18]
  fold change (FC): 32
[19]
  fractional inhibitory concentration index (FICI): >1
[20]
  fold change (FC): 16
